NS3 helicase inh = inhibitors of Hepatitis C virus NS3 helicase; NS3 helicase DNA unwinding, Cy5 molecular beacon fluorescence; inhibition, % at 10.9 µM; 0.56% of 290,000 active; AID 1800;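 active means inhibition above the mean of all tested compounds plus 3 SD, set per campaign, cut at about 35% in these data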;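 further: 0% = DMSO wells and 100% = thioflavine S control wells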
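assay system = NS3 helicase fragment of HCV | buffer or medium = MOPS pH 6.5, MgCl2, DTT, Tween20, BSA | timing = 60 min unwinding reaction at 25 °C after ATP addition | signal = Cy5 beacon fluorescence read at start and 1 h | read-out basis = % inhibition of unwinding | control set = low DMSO, high thioflavine S at 110 µM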
MEKK3 PB1 HTS = modulators (inhibitors or enhancers) of MEK5 binding to human MEKK3 PB1 domain | 1.4% of 290,000 active | AID 1529 | binding response (% of control), % at 10 µM | Q99759 | bead-based flow cytometry, Alexa488-MEK5 binding to MEKK3; actives lie on both sides; 0 = blocked by unlabeled MEK5, 100 = vehicle;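 active means binding response more than 3 SD above or below the average of its plate-row segment, actives on both sides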;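 further: Alexa488 bead fluorescence after subtracting the streptavidin-only scavenger bead signal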
Target sequence (Q99759 whole entry, looked up, the tested form may be a part): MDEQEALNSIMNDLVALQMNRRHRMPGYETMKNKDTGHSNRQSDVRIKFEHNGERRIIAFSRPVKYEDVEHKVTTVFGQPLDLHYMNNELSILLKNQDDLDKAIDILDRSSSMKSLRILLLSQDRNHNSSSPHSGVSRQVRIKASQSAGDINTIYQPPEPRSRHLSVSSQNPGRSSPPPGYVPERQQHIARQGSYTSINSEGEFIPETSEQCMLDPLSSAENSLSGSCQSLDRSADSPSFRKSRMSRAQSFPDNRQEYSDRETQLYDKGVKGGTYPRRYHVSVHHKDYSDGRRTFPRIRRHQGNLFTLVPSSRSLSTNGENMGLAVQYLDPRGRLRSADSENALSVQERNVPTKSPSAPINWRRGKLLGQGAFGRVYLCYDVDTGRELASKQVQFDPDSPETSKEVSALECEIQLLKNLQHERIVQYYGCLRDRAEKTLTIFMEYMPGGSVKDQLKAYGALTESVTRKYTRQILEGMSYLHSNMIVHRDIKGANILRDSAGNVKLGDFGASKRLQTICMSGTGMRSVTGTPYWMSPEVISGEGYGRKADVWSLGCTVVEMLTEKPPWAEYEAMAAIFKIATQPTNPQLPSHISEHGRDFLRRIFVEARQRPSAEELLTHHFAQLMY
MEKK2wt PB1 HTS = raises or lowers MEK5 binding to wildtype human MEKK2 PB1 domain. Q9Y2U5. bead flow cytometry, Alexa488-MEK5 binding to MEKK2 WT; actives lie on both sides. binding response (% of control), % at 10 µM. 1.1% of 290,000 active; in the data active means binding response below about 67% or above about 130%
DNA FID counter = fluorescent intercalator displacement, NS3 helicase counter-screen. DNA fluorescent intercalator displacement, fluorescence. inhibition, % at 7.9 µM. 0.17% of 290,000 active. AID 1845; in the data active means inhibition above about 37%;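 further: 0% = vehicle and 100% = reference compound; higher means more ethidium bromide displaced from hairpin DNA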
MEKK2 mut-MEK5 = signal of MEK5 binding to mutant human MEKK2 PB1 domain. bead flow cytometry, Alexa488-MEK5 binding to MEKK2 mutant. percent response, % at 10 µM. 0.35% of 290,000 active. AID 1530; in the data active means percent response above about 24%, passing the limit was not always enough
T cruzi repl = T. cruzi replication inhibition; 1.4% of 300,000 active; inhibition, % (concentration not given with the values); T. cruzi beta-gal in NIH3T3, luminescence, 90 h; AID 1885;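 active means mean inhibition across valid replicates above about 55%, limit read from the data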;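 further: signal also drops with host cell toxicity which is not excluded here; 0% = plate median of DMSO wells and 100% = zero luminescence signal; higher percent means less beta-gal luminescence so fewer parasites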
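System – NIH/3T3 host cells with β-galactosidase reporter T. cruzi · Doses – single 50 nL compound addition per well in DMSO · Reagent – 5000 T. cruzi trypomastigotes/well · Medium – Low-serum DMEM with 2% FBS · Timing – ≥90 h infection period, 3 h prior cell attachment · Evaluation – parasite load inhibition, % · Technique – GalScreen luminescence, 60 min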
Starred values were filed as active, the others as inactive; / = no result shown; [ ] = another dose, or the depositor's remark. Hits are enriched below; roughly 4.1% of the tested compounds scored in any of these assays.

SMILES	NS3 helicase inh	MEKK3 PB1 HTS	MEKK2wt PB1 HTS	DNA FID counter	MEKK2 mut-MEK5	T cruzi repl
S=C(NCCSCc1c(Cl)cccc1Cl)Nc1ccccc1	-22	98	102	-4	-1	56*
COc1ccc(N(CCCN2C(=O)c3cccc4cccc(c34)C2=O)C(=O)c2ccncc2)cc1	-7	126	112	-32	0	55*
COc1ccc(C)c2sc(N(CCN(C)C)C(=O)c3ccc4ccccc4c3)nc12	-88	105	145*	21	24*	-4
Cc1ccn2c(Nc3ccccc3)c(-c3ccccn3)nc2c1	-4	97	113	-3	8	62*
O=C(O)CSc1nnc(COc2cccc3ccccc23)o1	13	103	101	-27	1	-11
COc1ccc(CN(C)C(=O)COC(=O)c2c(-c3ccccc3Cl)noc2C)cc1	-6	104	96	-22	-4	5
Cc1ccc(-n2cc(CN3CCNC(=O)CC3)c(-c3ccc(F)cc3)n2)cc1	-14	100	98	-15	2	21
CCOc1cc(N2CCOCC2)c(OCC)cc1NC(=O)c1ccc2ccccc2n1	-5	108	110	-2	-2	58*
CCOC(=O)C1=C(O)/C(=C/c2cn(CC(=O)N3CCCC3)c3ccccc23)SC1=Nc1ccccc1	-2	91	89	-2	-1	4
CCCc1nn(C)c(C(=O)Nc2ccc(CC)cc2)c1Cl	-2	106	106	-15	2	-4
CC(=O)N1c2ccccc2Sc2ccccc21	-15	109	114	-6	11	8
COc1ccc(Nc2cc(C(=O)NCCCN3CCOCC3)c3ccccc3n2)cc1OC	-21	109	112	32	5	2
COc1ccccc1NC(=O)Cn1c(CCC(=O)O)ccc1-c1ccccc1	6	87	80	-18	-12	2
CCc1ccc(N2CC(C(=O)Nc3ccc(S(=O)(=O)NCC4CCCO4)cc3)CC2=O)cc1 (configuration not stated)	-26	101	103	-36	3	-22
C(=N\Nc1nc(Nc2ccccc2)nc(N2CCOCC2)n1)/c1c[nH]c2ccccc12	-101	101	107	-16	0	72*
COC(Cn1cc(C)c(=O)[nH]c1=O)OC	-14	99	96	0	-12	-7
O=C(CSc1nnc(COc2ccc(F)cc2)o1)N1c2ccccc2CCc2ccccc21	-10	100	99	-24	1	57*
Clc1ccccc1-c1ncc2ccccn12	-2	92	87	1	-7	57*
CCOC(=O)C1=C(C)Nc2ccccc2S1	0	97	92	-2	0	-12
COc1cccc(CN(C)C(=O)Nc2cccc(C(F)(F)F)c2)c1OC	7	101	97	-15	8	-7
CCOC(=O)N1CCN(C(=O)c2oc3ccc(S(=O)(=O)N4CCCCCC4)cc3c2C)CC1	1	111	119	-26	5	65*
Cc1ccc(NC(=O)/C(Cl)=C/c2ccccc2)cc1C	6	105	114	-9	1	-1
O=S(=O)(c1cccs1)N1CN(Cc2ccccc2)c2nc3ccccc3nc21	-2	90	88	-5	-6	34
Cc1ccc(-n2c(-c3ccccc3)cc(/C=N/NC(=O)CC#N)c2-c2ccccc2)cc1	-3	101	89	-6	-8	65*
CN1CCC(N(C)S(=O)(=O)c2ccc(C(C)(C)C)cc2)CC1	-9	102	101	14	-1	65*
SMILES	NS3 helicase inh	MEKK3 PB1 HTS	MEKK2wt PB1 HTS	DNA FID counter	MEKK2 mut-MEK5	T cruzi repl
NC(=S)N/N=C/c1ccc(-c2cc(Cl)cc(Cl)c2)o1	5	103	93	-5	1	59*
O=C(O)c1cccc(N2C(=O)C3C4C=CC(C4=C(c4ccccc4)c4ccccc4)C3C2=O)c1 (configuration not stated)	-3	104	94	-8	-3	-10
COc1ccc(Nc2nc(NC(C)(C)C)nc(N3CCOCC3)n2)c(OC)c1	-8	98	103	-20	1	59*
CCc1ccc(C(=O)NNC(=O)c2cc(S(=O)(=O)N(C)C)ccc2N2CCCC2)cc1	5	96	100	-25	2	2
COc1ccc(-c2nc3ccc(C)cn3c2NCc2ccccc2)cc1SC1CCCCC1	/	/	/	/	/	63*
CC(C)C[C@H](NC(=O)OC(C)(C)C)C(=O)N[C@@H](CO)[C@H](O)[C@@H]1C[C@@H]1C(=O)N(C)C	19	99	111	-15	3	6
O=C(Nc1ccccc1N1CCCC1)c1ccc([N+](=O)[O-])o1	19	93	99	3	1	62*
COc1ccc(OC)c(NC(=O)CCN2CC(C)CC(C)C2)c1 (configuration not stated)	1	101	105	3	1	2
N=c1c(S(=O)(=O)c2ccc(Cl)cc2)cc2c(=O)n3ccccc3nc2n1C1CCCC1	-14	104	103	-3	6	55*
Nc1c(C(=O)c2ccccc2)sc(Nc2ccccc2)c1S(=O)(=O)c1ccccc1	13	98	91	-7	3	55*
CCN1CCN(c2ccc(S(=O)(=O)N3CCOCC3)cc2NC(=O)c2ccc(Cl)s2)CC1	/	/	/	/	/	69*
Nc1nc(Nc2ccc(Cl)cc2)n[nH]1	-4	103	104	-2	2	-7
Cc1ccc(OCC(=O)N/N=C2\CC(=O)CC(C)(C)C2)c(Br)c1	5	102	101	-20	2	11
OCCN1CCN(c2ncnc3sc(-c4ccccc4)cc23)CC1	-5	117	103	6	0	62*
COc1cc(/C=C2/NC(=O)N(c3cccc(Cl)c3)C2=O)ccc1O	-6	93	84	0	-10	-110
CN(C)CCCNC(=O)c1ccc(-c2ccccc2)cc1	-7	94	102	14	0	41
Cc1c(C)n(C)c2ccc(C(=O)NCCCN3CCCC3)cc12	-13	102	142*	1	14	6
Cc1[nH]c2ccccc2c1CN1CCN(c2ccccn2)CC1	2	101	101	3	1	78*
COc1ccc(CN2CSC(=S)N(Cc3ccc(OC)cc3)C2)cc1	-3	104	98	-5	-2	-27
COc1ccccc1CNC(=O)C(=O)NCC1CCCN1S(=O)(=O)c1cccs1 (configuration not stated)	/	/	/	/	/	62*

Source: PubChem BioAssay (several laboratories)
